Source: paper PMC6710528 (British Journal of Clinical Pharmacology, 2019)
“Also recorded” adds a separate entry of the source. Where two headings read alike, the source gives them in different places. One block for each molecule: values may come before it.

Experiments:
[1] = assay type: in vivo, human (healthy subjects); settings: for Increase in T1/2: quizartinib coadministered with ketoconazole; for Tmax / AUC(0-inf) / AUC(0-t) / half-life / Cmax: human, plasma, oral; for AUC(0-inf): AUCinf; for AUC(0-inf) / AUC(0-t) / Cmax: geometric LS mean (SE); for AUC(0-t): AUClast; for half-life: Mean T1/2 (CV%); for Geometric mean CL/F (%CV): quizartinib
[2] = C-QTc model, phase 2 data; ref data on file, Daiichi Sankyo, Inc; cited from earlier work
[3] = Plasma concentrations of ketoconazole and fluconazole to confirm steady state; assay type: in vivo, human (healthy subjects); settings: 200 mg twice daily
How it was run: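 Inhibitors were given orally for 8 days (moderate inhibitor: 200 mg twice daily) before the test compound. Blood was drawn before the morning dose on Days 6–8. On Day 8 it was also drawn at 2 and 12 h post-dose for the strong inhibitor, and at 3 and 12 h for the moderate inhibitor. Plasma levels were measured by validated LC–MS/MS and reported as mean ± standard deviation.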

[4] = ref data on file, Daiichi Sankyo, Inc; cited from earlier work
[5] = Safety: adverse event evaluation; assay type: in vivo, human (healthy subjects)
How it was run: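 Healthy males and females aged 18–55 years were randomised 1:1:1 to strong inhibitor + test compound, moderate inhibitor + test compound, or test compound alone. A single oral 30 mg dose was given on Day 8. The safety population was everyone who received the test compound or ≥1 inhibitor dose. Assessments included physical exams, vital signs, 12‑lead ECG, haematology, chemistry and urinalysis. AEs were graded for severity, relation to study drugs and clinical significance through Day 29.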

[6] = 12-lead electrocardiograms: QTcF interval by ICH E14 category; assay type: in vivo, human (healthy subjects); settings: single 30-mg dose alone or with ketoconazole or fluconazole
[7] = AC886 in plasma, (Ketoconazole + Quizartinib)/(Quizartinib)
[8] = 30 mg, quizartinib in plasma, single 30-mg dose of quizartinib alone
[9] = 200 mg, quizartinib in plasma, single 30-mg dose with fluconazole 200 mg twice daily
[10] = 200 mg, quizartinib in plasma, single 30-mg dose with ketoconazole 200 mg twice daily
[11] = with fluconazole coadministration
[12] = with ketoconazole coadministration vs quizartinib alone

AUCinf, ratio of geometric LS mean (90% CI) [1, 7]: 85%
AUClast, ratio of geometric LS mean (90% CI) [1, 7]: 67%
Cmax, ratio of geometric LS mean (90% CI) [1, 7]: 40%
Median Tmax (min, max) ([1]; AC886 in plasma, single 30-mg dose of quizartinib alone): 5.1 h
Median Tmax (min, max) ([1]; AC886 in plasma, single 30-mg quizartinib dose with fluconazole): 5.0 h
Median Tmax (min, max) ([1]; AC886 in plasma, single 30-mg quizartinib dose with ketoconazole): 48.0 h
Ratio of geometric LS means of Cmax of AC886 to Cmax of quizartinib ([1]; fluconazole + quizartinib arm): 0.12
Ratio of geometric LS means of Cmax of AC886 to Cmax of quizartinib ([1]; ketoconazole + quizartinib arm): 0.04
Ratio of geometric LS means of Cmax of AC886 to Cmax of quizartinib ([1]; quizartinib arm): 0.13
Increase in T1/2 [1]: 96%
Structure (SMILES): CC(C)(CO)c1cc(NC(=O)Nc2ccc(-c3cn4c(n3)sc3cc(OCCN5CCOCC5)ccc34)cc2)no1 [AC886]
Effect on QTcF, fold lower than quizartinib [2]: 10 fold

Mean (± standard deviation) plasma concentration ([3]; predose on Day 6): 13.2 ± 4.1 µg/mL
Mean (± standard deviation) plasma concentration ([3]; predose on Day 7): 13.8 ± 3.8 µg/mL
Mean (± standard deviation) plasma concentration ([3]; predose on Day 8): 14.5 ± 3.7 µg/mL
Structure (SMILES): OC(Cn1cncn1)(Cn1cncn1)c1ccc(F)cc1F [fluconazole]

Mean (± standard deviation) plasma concentration ([3]; predose on Day 6): 1.5 ± 0.8 µg/mL
Mean (± standard deviation) plasma concentration ([3]; predose on Day 7): 1.4 ± 0.7 µg/mL
Mean (± standard deviation) plasma concentration ([3]; predose on Day 8): 1.4 ± 0.8 µg/mL
Structure (SMILES): CC(=O)N1CCN(c2ccc(OCC3COC(Cn4ccnc4)(c4ccc(Cl)cc4Cl)O3)cc2)CC1 (stereo not drawn) [ketoconazole]

Structure (SMILES): CC(C)(C)c1cc(NC(=O)Nc2ccc(-c3cn4c(n3)sc3cc(OCCN5CCOCC5)ccc34)cc2)no1 [quizartinib]
Increase in quizartinib exposure ([1]; coadministration with moderate CYP3A inhibitor fluconazole): ≤ 20%
Tmax ([1]; 30 mg): 4 h
AUC(0-inf) [1, 8]: 9630 ng·h/mL
AUC(0-t) [1, 8]: 9100 ng·h/mL
half-life [1, 8]: 98 h
Tmax ([1]; 200 mg): 4 h
AUC(0-inf) [1, 9]: 11500 ng·h/mL
AUC(0-inf) [1, 10]: 18700 ng·h/mL
AUC(0-t) [1, 9]: 10900 ng·h/mL
AUC(0-t) [1, 10]: 17000 ng·h/mL
Cmax [1, 9]: 116 ng/mL
Cmax [1, 10]: 121 ng/mL
half-life [1, 9]: 112 h
half-life [1, 10]: 145 h
Decrease in CL/F ([1]; ketoconazole coadministered with quizartinib): 50%
Increase in T1/2 [1]: 46%
Median Tmax (min, max) ([1]; quizartinib in plasma, single 30-mg dose with fluconazole 200 mg twice daily): 4.0 (2.0, 5.0) [n = 28] h
Mean T1/2 (CV%) ([1]; quizartinib in plasma, single 30-mg dose with ketoconazole 200 mg twice daily): 149 (23.0) [n = 28] h
Geometric mean CL/F (%CV) ([1]; single 30-mg dose of quizartinib alone): 2.75 (35.9) [n = 29] L/h
Geometric mean CL/F (%CV) ([1]; single 30-mg dose with fluconazole 200 mg twice daily): 2.29 (34.3) [n = 28] L/h
Geometric mean CL/F (%CV) ([1]; single 30-mg dose with ketoconazole 200 mg twice daily): 1.42 (26.1) [n = 28] L/h
Change in CL/F [1, 11]: ~17%
Change in mean T1/2 [1, 11]: ~ 10%
Increase in geometric LS mean AUCinf [1, 11]: 20%
Increase in geometric LS mean AUClast [1, 11]: 20%
Increase in geometric LS mean Cmax [1, 11]: 11%
Increase in geometric LS mean AUCinf [1, 12]: 94%
Increase in geometric LS mean AUClast [1, 12]: 86%
Increase in geometric LS mean Cmax [1, 12]: 17%
Median effective half-life [4]: 73 h
Serious adverse events ([5]; all treatment arms): no serious adverse events or deaths occurred; also recorded: no serious AEs observed
Subjects who experienced at least 1 AE ([5]; fluconazole + quizartinib arm): 14 (45.2%) subjects (%)
Subjects with AEs considered possibly related to quizartinib ([5]; fluconazole + quizartinib arm): 1 subjects
Subjects with AEs considered possibly related to quizartinib ([5]; ketoconazole + quizartinib arm): 1 subjects
Subjects who experienced quizartinib-related adverse events ([5]; overall): 5.4%
Subjects with AEs considered possibly related to quizartinib ([5]; overall (n = 93)): 5 (5.4%) subjects (%)
Subjects who experienced at least 1 AE ([5]; quizartinib + ketoconazole arm): 9 (29.0%) subjects (%)
Subjects who experienced at least 1 AE ([5]; quizartinib arm): 13 (41.9%) subjects (%)
Subjects with AEs considered possibly related to quizartinib ([5]; quizartinib arm): 3 subjects
Vital signs and changes to QTcF, haematology or clinical chemistry [6]: No significant abnormalities in vital signs or changes to QTcF
